Paper PMC5538152 (Pharmacognosy Magazine, 2017)
pIC50: −log10 of the molar value.

Key:
[1] = system: DLD-1 colon carcinoma cell line; conditions: read-out: IC50 against DLD-1; cited from earlier work
[2] = system: HeLa cervical carcinoma cell line; conditions: read-out: IC50 against HeLa; cited from earlier work
caspase 8 in HT29 cells = assay: Active caspase 8 by flow cytometry; assay type: cell-based, human; conditions: 72 h of treatment
In short: (§1)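 HT29 cells were seeded at 1 × 10^5 cells/ml overnight, then exposed to test compound at 8, 14 or 28 μM for 72 h (37°C, 5% CO2), with untreated cells in 0.5% DMSO as control. Harvested, PBS-washed cells were labelled 45 min at 37°C with FITC-IETD-FMK (caspase 8) or FITC-LEHD-FMK (caspase 9), then washed and read by flow cytometry in FL1. Means ± SD, ≥3 independent experiments.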

caspase 9 in HT29 cells = assay: Active caspase 9 by flow cytometry; assay type: cell-based, human; conditions: 72 h of treatment
In short: as §1

[3] = system: CCD-18Co normal human colon fibroblast cell line; assay: In vitro cytotoxicity assay; assay type: cell-based; conditions: 72 h
HT29 cells [4] = assay: Nuclear morphology by Hoechst 33342/propidium iodide staining; assay type: cell-based, human; conditions: 8 μM, 48 h
In short: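 Overnight cultures (1 × 10^5 cells/ml) were given test compound at 8, 14 or 28 μM or 0.5% DMSO for 48 h at 37°C, 5% CO2. Cells were harvested, washed in cold PBS and incubated with Hoechst 33342 (10 μg/ml) for 7 min at 37°C. PI (2.5 μg/ml) was then added for 15 min in the dark at room temperature. Cells were dried on slides and nuclei examined by fluorescence microscopy at ×630.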

HT29 cells [5] = assay: Cell morphology by phase contrast microscopy; assay type: cell-based, human; conditions: 8, 14, 28 μM; dose- and time-dependent
HT29 cells [6] = assay: Cell cycle analysis; assay type: cell-based, human; conditions: 72 h; for Percentage of cells in G2-M phase (Dip G2): untreated 7.70%; for Percentage of cells in G0-G1 phase (Dip G1): untreated 65.54%
caspase 8 and caspase 9 = conditions: cited from earlier work

C=CC(C)(C)c1cc2cc3c(cc2oc1=O)OC(C(C)(C)OC(C)=O)C3 (stereo not shown) [Rutamarin (8), rutamarin]
pIC50 [1]: 4.43 | pIC50 [2]: 4.29 | Caspase 8 activation relative to untreated cells (caspase 8 in HT29 cells): 15 fold | Caspase 9 activation relative to untreated cells (caspase 9 in HT29 cells): 4 fold | Toxicity to normal colon cells (words) ([3]; listed as Rutamarin): not toxic to CCD-18Co cells | Toxicity to normal colon cells (words) ([3]; listed as rutamarin): exerted no damage against the normal cells | IC50 ([3]; Homo sapiens, CCD-18Co, read-out: IC50 (μM), CCD-18Co, 72 h of incubation, SRB): ≥ 100 µM | Nuclear morphology (HT29 cells [4]): chromatin condensation | Cellular morphological changes (HT29 cells [5]): apoptotic bodies, cell shrinkage, detachment, and rounding were observed | Percentage of cells in G2-M phase (Dip G2) (HT29 cells [6]; 8 μM): 12.05% | Percentage of cells in G0-G1 phase (Dip G1) (HT29 cells [6]; 8 μM): 75.26% | Percentage of cells in G2-M phase (Dip G2) (HT29 cells [6]; 14 μM): 12.60% | Percentage of cells in G0-G1 phase (Dip G1) (HT29 cells [6]; 14 μM): 76.20% | Percentage of cells in G2-M phase (Dip G2) (HT29 cells [6]; 28 μM): 15.24% | Percentage of cells in G0-G1 phase (Dip G1) (HT29 cells [6]; 28 μM): 76.58%

CCCC(=O)c1c(O)c(C/C=C(\C)CCC=C(C)C)c(O)c2c([C@@H](O)CC)cc(=O)oc12 [kayeassamin A]
Caspase activation (caspase 8 and caspase 9): activate caspase 8 more than caspase 9
